Rows were chosen to be rich in hits. Some 2.5% of all compounds tested hit in one or more screens of this group.
SENP1 inh: blocks the human SENP1 SUMO protease catalytic domain. inhibition, % at 10 µM. recombinant SENP1 catalytic domain, CyPet-SUMO1-YPet FRET cleavage. 360,000 compounds, 0.21% hits. AID 624204;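 active = inhibition at least 30% at 10 µM, raw YFP signal under a set limit, fluorescence ratio 0.5 to 1.5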
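Controls: no-enzyme wells low, DMSO-plus-enzyme wells high control. Test system: human recombinant His6-tagged SENP1 catalytic domain enzyme. Reagent: SFCypet-SUMO1-SFYpet FRET protein substrate, 25 nM final. Doses: one dose per compound, 10 µM, 0.5% DMSO. Detection: FRET, CFP and YFP emission. Timing: 50 min reaction at room temperature.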
SENP6 block: inhibitors of human SENP6 protease; Q9GZR1; Recombinant SENP6 catalytic domain, aminoluciferin luminescence; inhibition, % at 10 µM; 330,000 compounds, 1.8% hits; AID 2599;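 active = inhibition above about 50% at the single tested dose, limit read from the data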
SENP8 block-1: inhibitors of human SENP8 protease. recombinant SENP8, Nedd8 substrate fluorescence. inhibition, % at 20 µM. 360,000 compounds, 0.64% hits; in the data active = inhibition mostly above about 40%, no sharp cut-off; inactive = mostly below about 27%
Target sequence (Q96LD8 whole entry, looked up): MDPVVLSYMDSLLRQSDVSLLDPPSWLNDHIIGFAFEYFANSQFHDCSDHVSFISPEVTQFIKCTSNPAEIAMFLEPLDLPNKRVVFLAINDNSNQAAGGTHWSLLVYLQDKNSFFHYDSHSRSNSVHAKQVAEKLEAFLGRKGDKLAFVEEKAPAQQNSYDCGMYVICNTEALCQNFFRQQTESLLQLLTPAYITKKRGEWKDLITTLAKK
SENP7 inh: blocks the human protease SENP7. Q9BQF6. recombinant SENP7, Z-RLRGG-aminoluciferin luminescence, 40 min. inhibition, % at 5 µM. 330,000 compounds, 1.5% hits;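 active = inhibition above about 50% at the single test dose, limit read from the data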
SENP8 block-2: blocks the human protease SENP8; Q96LD8; purified SENP8, Z-RLRGG-aminoluciferin cleavage, luminescence; inhibition, % at 10 µM; 330,000 compounds, 1.2% hits; AID 2540; in the data active = inhibition above about 50%
Hits are given with their value; . = inactive; / = no result given.

SMILES	SENP1 inh	SENP6 block	SENP8 block-1	SENP7 inh	SENP8 block-2
O=C(O)c1ccc(COc2ccc3ccccc3c2)o1	.	89	.	55	81
COc1ccc(N(C(=O)c2ccco2)C(C(=O)NC2CCCC2)c2cc(OC)c(OC)c(OC)c2)cc1 (stereo not given)	.	.	.	.	.
O=C(c1ccccc1)c1ccc(-c2ccc(O)cc2)cc1	.	50	.	.	51
CC1Oc2ccccc2C=C1/C=N/Nc1ccc(C(=O)O)cc1 (stereo not given)	.	96	.	89	96
CCOc1cc(Br)c(Br)c(C=Nc2ccc(NC(C)=O)cc2)c1O	41	.	.	.	.
O=C(Nc1sc2c(c1C(=O)O)CCCC2)c1ccc(Cl)cc1	.	89	.	.	78
COCCOC(=O)c1c(C)oc2ccc(NS(=O)(=O)c3cccs3)cc12	.	.	.	.	.
CCN(CC(=O)NC(=O)NC1CCCC1)Cc1ccccc1	.	.	.	.	.
Cc1ncc(CO)c(CO)c1OCC(O)CN1CCN(c2ccc(F)cc2)CC1 (stereo not given)	.	/	.	/	/
Cc1cc(NC(=O)CCC(=O)N(c2ccccc2)C(C(=O)NC2CCCC2)c2ccccc2F)no1 (stereo not given)	.	.	.	.	.
Oc1ccc(N=Nc2cccc(Cl)c2)cc1C=Nc1ccc(N2CCOCC2)cc1	.	/	53	/	/
Cc1cccc(NC(=O)c2ccc(COc3cccc4ccccc34)o2)n1	.	.	.	.	.
CCOC(=O)C1=NN(C(=O)c2ccc(C)cc2)C(O)(c2ccc(Cl)cc2)C1 (stereo not given)	31	.	.	.	.
O=C(COC(=O)c1cc(=O)[nH]c2ccccc12)c1ccc(Br)cc1	.	.	.	.	.
O=C(Nc1sc2c(c1C(=O)O)CCC2)c1cccs1	.	90	.	.	92
O=C1/C(=C\c2ccc([N+](=O)[O-])cc2)CCc2ccccc21	.	82	.	87	91
O=C(Nc1ccc(O)c(C(=O)O)c1)Oc1ccccc1	.	76	.	56	60
CCN1C(=O)/C(=C\C=C2/C=CC=CN2CC)SC1=S	.	.	.	.	.
CCN1C(=O)/C(=C/C=C2\C=CN(CC)c3ccccc32)SC1=S	.	/	64	/	/
CC(C)N=c1scc(-c2cccs2)n1/N=C/c1ccc(O)c(O)c1O	.	.	.	.	.
O=C(c1ccc(COc2ccc(F)cc2)o1)n1cccn1	.	.	.	.	.
N#Cc1cc2c(nc1SCc1nc3ccccc3[nH]1)CCC2	/	81	/	.	54
CCOC(=O)[C@]12CCC=C1N(Cc1ccc(Cl)cc1Cl)C(=O)[C@H](CC(=O)NCc1ccccc1)C2	.	/	.	/	/
COC(=O)c1cc(CNC(=O)c2ccccc2OCc2c(C)noc2C)ccc1OC	.	.	.	.	.
CSC1=NC=C(C#N)C2=NC(c3c(Cl)cccc3Cl)NN12 (stereo not given)	.	/	52	/	/
SMILES	SENP1 inh	SENP6 block	SENP8 block-1	SENP7 inh	SENP8 block-2
COc1cc(/C=N/NS(=O)(=O)c2ccc(C)c([N+](=O)[O-])c2)cc([N+](=O)[O-])c1O	.	.	41	.	.
Oc1ccccc1N=Cc1ccc[nH]1	.	.	41	.	.
CN(C)S(=O)(=O)c1cccc(NC(=S)N/N=C/c2ccc(O)c(O)c2O)c1	.	/	43	/	/
Cn1c(Cc2ccccc2)nnc1SCC(=O)NC1CC1	.	.	.	.	.
CC(=O)Nc1cc([N+](=O)[O-])ccc1N1CCOCC1	.	.	.	.	.
c1ccc(Nc2ccccc2)cc1	.	.	.	.	.
COc1ccc2c(c1)O/C(=C\c1sccc1C)C2=O	.	79	.	71	.
O=C(Nc1nc2c(s1)CCCC2)c1cccs1	.	95	.	96	92
CC(=O)c1cccc(N/C=C\C(=O)c2ccc(C)cc2)c1	.	/	.	/	/
Cc1cccc(N/N=C(\C#N)S(=O)(=O)C(C)(C)C)c1	.	/	.	/	/
Cc1cc(C(=O)COC(=O)c2ccccc2Br)c(C)n1CC1CCCO1 (stereo not given)	.	95	.	94	93
Cc1ccc(S(=O)(=O)N2CCN(c3ccc([N+](=O)[O-])c(Sc4nncn4C)c3)CC2)cc1	.	.	.	.	.
Cc1nc2c(-c3ccc(F)cc3)c(C)nn2c(C)c1CCC(=O)Nc1ccccc1	.	61	.	.	.
COC(=O)[C@H](CO)N1C(=O)[C@@H]2[C@H](C1=O)C1C=C[C@H]2C1	.	/	.	/	/

High-throughput results (PubChem BioAssay)
